mABHD4 FP – inhibitors of mouse ABHD4; Q8VD66; purified mABHD4, FP-Rh probe fluorescence polarization; inhibition, % at 8.92 µM; actives 0.54% (n = 370,000); AID 720543;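 active means inhibition exceeding the mean over every tested compound plus 3 SD, cut at about 30% in these data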
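Assay system: mABHD4 protein; medium: HEPES pH 7.0, NaCl, Pluronic buffer; dosing: 8.92 µM, single dose; schedule: 45 min + 60 min at 25 °C; signal: FP readout, ex 525 nm / em 598 nm; read-out: normalized percent inhibition of probe labeling; repeats: single replicate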
HTRA1 inh – blocks human HTRA1 serine peptidase. AID 504803. recombinant HTRA1, FP-rhodamine activity-based probe, fluorescence polarization. inhibition, % at 5.96 µM. actives 0.5% (n = 340,000). Q92743; in the data active means inhibition above about 36%
pPAFAH inh – pPAFAH (human) enzyme inhibition; actives 1.5% (n = 330,000); recombinant pPAFAH, FP-rhodamine probe fluorescence polarization; Q13093; AID 463082; inhibition, % at 3.39 µM;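 active means inhibition above the mean inhibition across the screen plus 3 SD, cut at about 25% in these data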;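 further: inhibitors block binding of the rhodamine activity-based probe so polarization drops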
SIAE inh – human SIAE inhibition, primary screen. Q9HAT2. SIAE FP-Rh probe binding, fluorescence polarization. inhibition, % at 9.66 µM. actives 0.69% (n = 370,000). AID 1053197;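 active means inhibition above a cutoff: mean of compounds within the control limits plus 3 SD of those, cut at about 17% in these data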
Target sequence (Q9HAT2 whole entry, looked up): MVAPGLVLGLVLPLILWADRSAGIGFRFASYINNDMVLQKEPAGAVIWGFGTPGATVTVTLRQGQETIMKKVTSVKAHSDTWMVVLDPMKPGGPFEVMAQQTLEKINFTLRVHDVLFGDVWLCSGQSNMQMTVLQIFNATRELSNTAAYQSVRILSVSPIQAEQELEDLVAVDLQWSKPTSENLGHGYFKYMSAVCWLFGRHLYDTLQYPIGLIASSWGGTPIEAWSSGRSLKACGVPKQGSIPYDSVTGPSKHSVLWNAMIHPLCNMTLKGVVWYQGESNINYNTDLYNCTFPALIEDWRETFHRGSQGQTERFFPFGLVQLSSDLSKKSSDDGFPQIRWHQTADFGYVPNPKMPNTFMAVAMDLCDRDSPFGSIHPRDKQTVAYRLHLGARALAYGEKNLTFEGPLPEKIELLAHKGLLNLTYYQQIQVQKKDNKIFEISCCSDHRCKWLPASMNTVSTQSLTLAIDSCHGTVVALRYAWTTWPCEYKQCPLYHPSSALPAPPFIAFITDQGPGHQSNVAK
TCR-CD3 inh – blocks the human TCR-CD3 interaction | TAMRA-labeled TCR probe fluorescence, biochemical | inhibition, % at 9.4 µM | actives 0.37% (n = 360,000); in the data active means inhibition above about 19%;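 further: recombinant mutant TCR 2C K166C tagged with TAMRA read by polarization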
SIAE confirm – confirmation of human SIAE inhibitors; shares compounds with SIAE inh; SIAE FP-Rh activity-based probe, fluorescence polarization; inhibition, % at 9.66 µM; actives 13% (n = 2,300); AID 1117263;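 active means mean inhibition of the replicates above the hit cutoff set in the primary screen, cut at about 17% in these data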;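 further: inhibitors lower polarization as more probe stays unbound to SIAE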
Large screens that a line does not name were inactive (follow-up assays come after a bar, where shown). Rows were chosen to be rich in hits. Some 2.3% of all compounds tested hit in one or more screens of this group.

Cc1cccn2c(CNCCCn3ncc4ccccc43)c(C(=O)N3CCCCC3)nc12	none
O=C1c2ccccc2C2=Nc3ccccc3SC(c3ccc(Cl)cc3)C12 (stereo not drawn)	none
CC(C)Nc1nnc(SCC(=O)Nc2ccc3c(c2)C(=O)c2ccccc2C3=O)s1	SIAE inh 26.8 | SIAE confirm inactive
CCCCn1nnnc1C(c1ccccc1)N1CCN(C(=O)c2ccco2)CC1 (stereo not drawn)	none (no result: HTRA1 inh, pPAFAH inh)
COC(=O)[C@]12C[C@H](CC(=O)NCc3ccc(C)o3)C(=O)N(Cc3cccc4ccccc34)C1=C[C@H](C1CCCC1)O[C@@H]2C	none (no result: HTRA1 inh, pPAFAH inh, TCR-CD3 inh)
C/C(=N/Nc1ccc([N+](=O)[O-])cc1)c1ccc(C)cc1C	none
C=CCn1c(C)nnc1SCC(=O)N1c2ccccc2NC(=O)C1(C)C	SIAE inh 18 (no result: pPAFAH inh) | SIAE confirm inactive
O=C(CSc1nc2ccccc2n1Cc1ccccc1)NN=C/C=C/c1ccccc1	none (no result: HTRA1 inh, pPAFAH inh, TCR-CD3 inh)
Cc1ccccc1Cn1cc(COC(=O)NCCc2ccccc2)nn1	none (no result: HTRA1 inh, pPAFAH inh, TCR-CD3 inh)
COc1cc2ccccc2cc1C(=O)N1CCCC1	SIAE inh 22 | SIAE confirm inactive
C=CCNc1nc(NCc2ccc(NC(C)=O)cc2)c2sc(-c3ccccc3)cc2n1	SIAE inh 38.8 (no result: HTRA1 inh, pPAFAH inh) | SIAE confirm 37.3
Cc1ccc(S(=O)(=O)NCC(=O)OCN2C(=O)c3ccccc3C2=O)cc1	none (no result: HTRA1 inh)
O=C1CSc2ccc(C(=O)N3CCCC(C(=O)N4CCOCC4)C3)cc2N1 (stereo not drawn)	none (no result: HTRA1 inh, pPAFAH inh, TCR-CD3 inh)
CC(C)(C)[C@H](NC(=O)c1cc(Cl)cc(Cl)c1)C(=O)N1CCC[C@H]1C(=O)N[C@H](C#N)CC(=O)O	none (no result: HTRA1 inh, pPAFAH inh, TCR-CD3 inh)
O=C1c2ccccc2C2=Nc3ccccc3SC(c3cccc(F)c3)C12 (stereo not drawn)	SIAE inh 18 | SIAE confirm inactive
COc1ccccc1C1=NOC(Cn2c(NCC3CCCO3)nc3c2c(=O)n(C)c(=O)n3C)C1 (stereo not drawn)	SIAE inh 17 | SIAE confirm inactive
Cc1cccc(CNC(=S)OCCN2CCCC23CCC(c2ccccc2)CC3)c1 (stereo not drawn)	none (no result: HTRA1 inh, pPAFAH inh, TCR-CD3 inh)
CCCCOCCCNC(=O)C[C@H]1C[C@@]2(C(=O)OC)C(=C[C@H](COCc3ccccc3)O[C@@H]2C)N(Cc2ccco2)C1=O	none (no result: HTRA1 inh, pPAFAH inh, TCR-CD3 inh)
COc1ccc(C(CCOC(=O)Oc2ccccc2)c2cc(OC)c(OC)c(OC)c2)cc1 (stereo not drawn)	none (no result: HTRA1 inh, pPAFAH inh, TCR-CD3 inh)
COC(=O)C12CCCN1C1C(=O)N(Cc3ccc(C(N)=O)cc3)CC1C2 (stereo not drawn)	none (no result: HTRA1 inh, pPAFAH inh, TCR-CD3 inh)
Cc1ccc(S(=O)(=O)n2nc(OC(=O)C3CCCCC3)cc2N)cc1	SIAE inh 36.1 | SIAE confirm 37.9
COC(=O)[C@]12CCCCC=C1N(Cc1ccccc1)C(=O)[C@H](CC(=O)NCc1cccs1)C2	none (no result: HTRA1 inh, pPAFAH inh)
CCOc1ccc(NC(=O)CCC(=O)Nc2cc(OC)c(NC(=O)c3ccco3)cc2OC)cc1	SIAE inh 19 | SIAE confirm inactive
Cc1cccc(CN2CCN(C3CN(Cc4cn(Cc5ccc(C(F)(F)F)cc5)nn4)S(=O)(=O)C3)CC2)c1 (stereo not drawn)	none (no result: HTRA1 inh, pPAFAH inh)
C=C(C)CSc1nnc(-c2cc(-c3ccccc3)n[nH]2)n1N	none (no result: HTRA1 inh, pPAFAH inh, TCR-CD3 inh)
Cc1ccc(Nc2nnc(SCC(=O)Nc3ccccc3[N+](=O)[O-])s2)cc1	SIAE inh 24.9 | SIAE confirm inactive
NC1=C(Br)C(=O)c2ncccc2C1=O	none (no result: pPAFAH inh)
CCOC(=O)c1c(C)[nH]c(C(=O)OCc2ccc(F)cc2)c1C	none (no result: pPAFAH inh)
CN(C)Cc1c(O)ccc2occ(C(=O)c3ccc(F)cc3)c12	SIAE inh 22 | SIAE confirm inactive
COc1cc2ccccc2cc1C(=O)N1CCCCC1	none
COc1cccc(NC(=O)N2CCCC2)c1	SIAE inh 18.5 | SIAE confirm inactive
CCCCCCCCN1C(=O)[C@@H](CC(=O)NCc2ccc(C)o2)C[C@@]2(C(=O)OC)C1=C[C@H](C(C)C)O[C@@H]2C1CC1	none (no result: HTRA1 inh, pPAFAH inh, TCR-CD3 inh)
O=C1C(Cl)=C(N2CCCCCC2)C(=O)N1c1ccc(Cl)cc1	none
CC(=O)Nc1ccc(OCc2cn(CC(=O)c3ccc(O)cc3)nn2)cc1	SIAE inh 21.5 (no result: pPAFAH inh) | SIAE confirm inactive
COc1cccc(NC(=O)CN(C)C(=O)C2=COCCO2)c1	SIAE inh 18 (no result: pPAFAH inh) | SIAE confirm inactive
O=C(O)CC(=O)NC12CC3CC(CC(C3)C1)C2	none
CC1=NN(c2ccccc2)C(=O)/C1=C\c1sccc1C	none
N#CC(=C1C=C(Br)C(=NO)C=C1Cl)c1cccc2ccccc12	SIAE inh 18 (no result: pPAFAH inh) | SIAE confirm inactive
CCCCCCn1ccc(=N)cc1	none
Cc1ccc(N2C(=O)C3CCC(C)(C2=O)C3(C)C)cc1 (stereo not drawn)	none
COc1ccc2[nH]c(C)c(CCNC(=S)Nc3cccc(C)c3C)c2c1	SIAE inh 18 | SIAE confirm inactive
COc1cc(/C=N\NC(=O)c2ccc(Cn3cc(Br)c([N+](=O)[O-])n3)o2)cc(OC)c1O	pPAFAH inh 27.4, SIAE inh 17.5 | SIAE confirm inactive
O=S(=O)(O)c1cc(O)c2cc(Nc3ccccc3)ccc2c1	mABHD4 FP 65, SIAE inh 18, TCR-CD3 inh 19 (no result: pPAFAH inh) | SIAE confirm 43
O=C(Nc1ccc(N2CCOCC2)cc1)c1cc(-c2ccncc2)nc2ccccc12	none
COc1ccc(S[C@]2(C(=O)N3CCN(c4ncccn4)CC3)CC(=O)N(c3ccsc3)[C@@H]2c2ccc(OC)cc2)cc1	none (no result: HTRA1 inh, pPAFAH inh, TCR-CD3 inh)
CCOc1ccc(N=C2NC(=O)S/C2=C\c2ccc(N(C)C)cc2)cc1	none
CC(C)NCC(=O)NC12CC3CC(CC(C3)C1)C2	SIAE inh 21.4 | SIAE confirm inactive
CN(C(=O)CSc1ncnc2sc3c(c12)CCC3)C1CCS(=O)(=O)C1 (stereo not drawn)	none
Nc1ccc(-c2nc3ccccc3o2)cc1	none
CCOC(=O)C(=O)N1CCC(C(=O)NC2CCCc3ccccc32)CC1 (stereo not drawn)	none (no result: HTRA1 inh, pPAFAH inh, TCR-CD3 inh)
Cc1ccc(OCCn2c(CCNC(=O)C3CCCCCC3)nc3ccccc32)cc1	none (no result: HTRA1 inh, pPAFAH inh, TCR-CD3 inh)
COc1ccc(-c2[nH]c(-c3cc(OC)c4c(c3)OCO4)nc2-c2ccccc2)cc1	SIAE inh 26.4 | SIAE confirm inactive
O=C(Cn1c(=S)[nH]c2ncccc2c1=O)NCCc1ccccc1	SIAE inh 36.3 (no result: HTRA1 inh) | SIAE confirm inactive
CCOC(=O)N1CCN(C(=O)CSc2ncccn2)CC1	SIAE inh 19 | SIAE confirm inactive
O=C(NCCc1c[nH]c2ccccc12)OCc1cn(Cc2ccccc2C(F)(F)F)nn1	none (no result: HTRA1 inh, pPAFAH inh, TCR-CD3 inh)
COc1cccc(/C=N/NC(=S)NC2CC3CC2C2C=CCC32)c1O (stereo not drawn)	none
CC(=O)Nc1ccc(NC2=CC(=O)c3ccccc3C2=O)cc1	none

Screening data deposited in PubChem by The Scripps Research Institute Molecular Screening Center.
